Laboratory results reported in ChEMBL document CHEMBL3421533, “The Discovery of Orally Bioavailable Tyrosine Threonine Kinase (TTK) Inhibitors: 3-(4-(heterocyclyl)phenyl)-1H-indazole-5-carboxamides as Anticancer Agents” (J Med Chem, 2015).

Columns and labels:
[1] = Cytotoxicity against human TOV21G cells after 5 days by sulforhodamine B assay; assay type: functional; details: 120 h
Outline: (§1)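 Cancer lines were seeded at 800–6000 cells per well according to growth rate, 24 h before compound overlay. After culture, cells were fixed in situ and stained with sulforhodamine B. GI50 values were derived by curve fitting.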

[2] = Half life in human liver microsomes at 1 uM by LC-MS analysis; assay type: ADME
A549 = experiment: Cytotoxicity against human A549 cells after 5 days by sulforhodamine B assay; assay type: functional; details: A549, 120 h; outline: as §1
Aurora kinase A = target: T1, Aurora kinase A (Homo sapiens, UniProt O14965); experiment: Inhibition of recombinant AURKA (unknown origin) preincubated for 15 mins prior to ATP addition by FRET-based homogenous assay
T1 sequence (O14965 whole entry): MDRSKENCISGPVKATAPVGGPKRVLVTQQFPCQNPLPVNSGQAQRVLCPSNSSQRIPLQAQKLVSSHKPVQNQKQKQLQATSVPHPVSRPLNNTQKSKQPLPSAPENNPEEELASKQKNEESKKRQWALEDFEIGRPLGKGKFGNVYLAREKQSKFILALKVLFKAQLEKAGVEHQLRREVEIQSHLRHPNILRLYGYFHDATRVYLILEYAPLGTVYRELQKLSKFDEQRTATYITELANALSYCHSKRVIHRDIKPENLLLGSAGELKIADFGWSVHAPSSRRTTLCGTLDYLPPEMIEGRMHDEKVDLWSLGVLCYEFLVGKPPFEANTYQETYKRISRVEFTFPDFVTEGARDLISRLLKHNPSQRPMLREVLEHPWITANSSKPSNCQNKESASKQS

SW48 = experiment: Cytotoxicity against human SW48 cells after 5 days by sulforhodamine B assay; assay type: functional; details: SW48, 120 h; outline: as §1
[3] = Half life in Sprague-Dawley rat at 1 mg/kg, iv by LC-MS/MS analysis; assay type: ADME, organism-based; parameters: dose 1 mg/kg, route intravenous; details: in vivo
[4] = target: T2, Aurora kinase B/Inner centromere protein (Homo sapiens, UniProt Q96GD4); experiment: Inhibition of AURKB/INCENP (unknown origin) preincubated for 15 mins prior to ATP addition by FRET-based homogenous assay; assay type: protein-complex assay
Outline: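 The enzyme was AURKB/INCENP in a FRET-based homogeneous assay run to kit specifications, with ATP at 128 μM. […] Each IC50 came from a single determination, reported with its standard fitting error.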

[5] = Plasma protein binding in human; assay type: ADME, cell-free; details: read-out: PPB (converted)
SK-MEL-28 = experiment: Cytotoxicity against human SK-MEL-28 cells after 5 days by sulforhodamine B assay; assay type: functional; details: SK-MEL-28, 120 h; outline: as §1
MDA-MB-468 = experiment: Antitumor activity against human MDA-MB-468 cells xenografted in CB-17 SCID mouse assessed as tumor growth inhibition at 30 mg/kg, po qd administered for 21 days measured 3 times per week during compound dosing relative to vehicle-treated control; assay type: functional; details: MDA-MB-468, 504 h, read-out: TGI
Outline: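 Groups (n = 5) were randomized at a mean tumor volume of 80–120 mm³. Oral daily dosing for 21 days in 10% NMP/40% PEG400/50% DI water, top dose 30 mg/kg. Tumors were measured three times weekly, volume x²y/2, and TGI was computed against vehicle.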

[6] = target: Mitogen-activated protein kinase 10 (Homo sapiens, UniProt P53779); experiment: Inhibition of human JNK3 by millipore radiometric assay
Outline: (§2)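 Radiometric profiling against a 278-kinase panel was done with ATP at Km. Half-maximal inhibitory concentrations were then determined for the kinases most inhibited.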

[7] = target: Mast/stem cell growth factor receptor Kit (Homo sapiens, UniProt P10721, V560G); experiment: Inhibition of human cKit V560G mutant by millipore radiometric assay; outline: as §2
[8] = target: T2, Aurora kinase B/Inner centromere protein; experiment: Inhibition of AURKB/INCENP (unknown origin) transfected in human HCT116 cells after 4 hrs by near infrared imager analysis; assay type: cell-based, HCT-116
Outline: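 HCT116 cells transfected with wild-type TTK were arrested with nocodazole (200 ng/mL, 17 h). They were pretreated with MG132 (15 μM, 30 min), then exposed to compound or DMSO for 4 h. Blots were probed for phospho-TTK (Thr12/Ser15), phospho-Aurora A (Thr288)/B (Thr232), TTK and GAPDH. Bands were quantified by near-infrared imaging, and EC50 was fitted.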

COLO 205 = experiment: Cytotoxicity against human COLO205 cells after 5 days by sulforhodamine B assay; assay type: functional; details: COLO 205, 120 h; outline: as §1
DU-145 = experiment: Cytotoxicity against human DU145 cells after 5 days by sulforhodamine B assay; assay type: functional; details: DU-145, 120 h; outline: as §1
[9] = target: Proto-oncogene tyrosine-protein kinase receptor Ret (Homo sapiens, UniProt P07949); experiment: Inhibition of human Ret by millipore radiometric assay; outline: as §2
[10] = target: Proto-oncogene tyrosine-protein kinase receptor Ret (Homo sapiens, UniProt P07949, V804M); experiment: Inhibition of human Ret V804M mutant by millipore radiometric assay; outline: as §2
[11] = Cytotoxicity against human SKBR3 cells after 5 days by sulforhodamine B assay; assay type: functional; details: SK-BR-3, 120 h; outline: as §1
HCT-116 [12] = experiment: Induction of chromosome segregation defect in human HCT116 cells assessed as anaphase and telophase cells with lagging chromosomes at 500 nM incubated for 6 hrs post double thymidine block by DAPI staining-based immunofluorescence microscopic analysis (reference value: 19 +/- 2%); assay type: functional
[13] = Plasma protein binding in mouse; assay type: ADME; details: read-out: PPB (converted)
[14] = target: Mast/stem cell growth factor receptor Kit (Homo sapiens, UniProt P10721); experiment: Inhibition of human cKit by millipore radiometric assay; outline: as §2
Cytochrome P450 3A4 = Cytochrome P450 3A4 (Homo sapiens, UniProt P08684); experiment: Inhibition of human CYP3A4 using BFC as substrate preincubated for 10 mins followed by enzyme/substrate addition measured after 30 mins by fluorescence assay; assay type: ADME
[15] = AUCinfinity in Sprague-Dawley rat at 5 mg/kg, po by LC-MS/MS analysis; assay type: ADME, organism-based; parameters: time infinity, dose 5 mg/kg, route oral; details: plasma
SK-MEL-5 = experiment: Cytotoxicity against human SK-MEL-5 cells after 5 days by sulforhodamine B assay; assay type: functional; details: SK-MEL-5, 120 h; outline: as §1
[16] = Toxicity in po dosed athymic CD1 nude mouse assessed as body weight loss in excess 20% and deemed moribund administered as qd for 21 days measured 3 times per week during compound dosing; assay type: organism-based; details: in vivo
[17] = Cytotoxicity against human H23 cells after 5 days by sulforhodamine B assay; assay type: functional; details: NCI-H23, 120 h; outline: as §1
MCF7 = experiment: Cytotoxicity against human MCF7 cells after 5 days by sulforhodamine B assay; assay type: functional; details: MCF7, 120 h; outline: as §1
HCT-116 [18] = experiment: Induction of chromosome segregation defect in human HCT116 cells assessed as anaphase and telophase cells with lagging chromosomes at 100 nM incubated for 6 hrs post double thymidine block by DAPI staining-based immunofluorescence microscopic analysis (reference value: 19 +/- 2%); assay type: functional
BT-474 = experiment: Cytotoxicity against human BT474 cells after 5 days by sulforhodamine B assay; assay type: functional; details: BT-474, 120 h; outline: as §1
[19] = Oral bioavailability in Sprague-Dawley rat at 5 mg/kg by LC-MS/MS analysis; assay type: ADME, organism-based; details: in vivo

T2 sequence (Q96GD4 whole entry): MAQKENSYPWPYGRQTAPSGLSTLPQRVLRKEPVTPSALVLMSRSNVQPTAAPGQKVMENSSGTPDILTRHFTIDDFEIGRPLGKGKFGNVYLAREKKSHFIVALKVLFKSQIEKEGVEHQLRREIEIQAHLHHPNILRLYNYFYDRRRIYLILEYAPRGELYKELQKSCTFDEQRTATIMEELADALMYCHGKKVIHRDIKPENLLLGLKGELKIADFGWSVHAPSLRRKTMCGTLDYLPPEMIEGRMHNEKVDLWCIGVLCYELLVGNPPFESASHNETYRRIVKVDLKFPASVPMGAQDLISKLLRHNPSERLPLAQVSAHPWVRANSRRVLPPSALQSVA
T2 sequence (Q9NQS7 whole entry, further chain): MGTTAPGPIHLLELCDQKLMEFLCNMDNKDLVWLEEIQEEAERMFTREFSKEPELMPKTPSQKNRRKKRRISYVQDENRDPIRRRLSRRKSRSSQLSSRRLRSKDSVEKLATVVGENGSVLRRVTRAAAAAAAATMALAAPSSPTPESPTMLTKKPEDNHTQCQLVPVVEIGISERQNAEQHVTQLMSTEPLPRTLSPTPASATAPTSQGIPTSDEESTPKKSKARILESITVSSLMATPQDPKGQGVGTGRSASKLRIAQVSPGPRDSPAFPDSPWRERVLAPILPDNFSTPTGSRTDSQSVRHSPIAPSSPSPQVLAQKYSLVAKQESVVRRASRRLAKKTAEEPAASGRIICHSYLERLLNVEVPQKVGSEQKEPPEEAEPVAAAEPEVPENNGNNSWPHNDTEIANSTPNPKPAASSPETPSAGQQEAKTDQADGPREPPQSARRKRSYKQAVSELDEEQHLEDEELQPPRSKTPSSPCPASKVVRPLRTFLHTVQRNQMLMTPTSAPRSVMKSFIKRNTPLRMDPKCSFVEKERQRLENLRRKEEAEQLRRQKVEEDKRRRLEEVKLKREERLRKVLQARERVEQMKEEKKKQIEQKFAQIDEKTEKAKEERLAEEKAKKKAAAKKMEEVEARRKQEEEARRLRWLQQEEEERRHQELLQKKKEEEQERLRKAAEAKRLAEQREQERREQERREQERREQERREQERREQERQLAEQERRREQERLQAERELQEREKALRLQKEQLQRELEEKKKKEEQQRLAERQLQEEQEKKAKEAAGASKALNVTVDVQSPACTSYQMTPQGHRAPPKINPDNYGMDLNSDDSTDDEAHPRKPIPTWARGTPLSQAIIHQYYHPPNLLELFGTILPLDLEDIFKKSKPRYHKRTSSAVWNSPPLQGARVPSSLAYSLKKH
Sequence of Mast/stem cell growth factor receptor Kit (Homo sapiens, UniProt P10721, V560G) (P10721 26-976 V560G limits assumed): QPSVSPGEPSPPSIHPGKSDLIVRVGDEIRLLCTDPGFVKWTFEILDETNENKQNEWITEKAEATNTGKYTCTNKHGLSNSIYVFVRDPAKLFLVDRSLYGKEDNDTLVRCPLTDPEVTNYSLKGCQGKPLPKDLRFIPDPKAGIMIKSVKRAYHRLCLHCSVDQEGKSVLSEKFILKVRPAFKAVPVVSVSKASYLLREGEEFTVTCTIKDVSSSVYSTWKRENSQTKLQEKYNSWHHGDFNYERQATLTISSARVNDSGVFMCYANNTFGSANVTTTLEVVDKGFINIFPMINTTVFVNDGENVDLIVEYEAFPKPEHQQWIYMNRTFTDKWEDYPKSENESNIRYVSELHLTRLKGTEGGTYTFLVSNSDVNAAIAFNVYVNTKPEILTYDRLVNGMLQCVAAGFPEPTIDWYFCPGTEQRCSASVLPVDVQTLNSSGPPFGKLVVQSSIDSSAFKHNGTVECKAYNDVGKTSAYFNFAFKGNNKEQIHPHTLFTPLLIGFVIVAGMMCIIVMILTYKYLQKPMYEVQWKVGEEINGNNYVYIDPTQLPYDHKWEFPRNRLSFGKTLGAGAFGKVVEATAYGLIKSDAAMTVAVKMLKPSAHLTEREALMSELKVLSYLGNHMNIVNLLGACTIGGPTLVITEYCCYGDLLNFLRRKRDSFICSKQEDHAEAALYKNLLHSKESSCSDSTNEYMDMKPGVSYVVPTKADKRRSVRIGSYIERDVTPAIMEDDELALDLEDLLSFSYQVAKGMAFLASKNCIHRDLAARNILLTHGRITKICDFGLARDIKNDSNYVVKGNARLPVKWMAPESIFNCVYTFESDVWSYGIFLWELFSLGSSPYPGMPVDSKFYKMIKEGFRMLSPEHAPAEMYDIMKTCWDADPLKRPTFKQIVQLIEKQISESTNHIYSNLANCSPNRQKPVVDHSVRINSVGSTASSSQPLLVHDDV
Sequence of Cytochrome P450 3A4 (P08684 whole entry): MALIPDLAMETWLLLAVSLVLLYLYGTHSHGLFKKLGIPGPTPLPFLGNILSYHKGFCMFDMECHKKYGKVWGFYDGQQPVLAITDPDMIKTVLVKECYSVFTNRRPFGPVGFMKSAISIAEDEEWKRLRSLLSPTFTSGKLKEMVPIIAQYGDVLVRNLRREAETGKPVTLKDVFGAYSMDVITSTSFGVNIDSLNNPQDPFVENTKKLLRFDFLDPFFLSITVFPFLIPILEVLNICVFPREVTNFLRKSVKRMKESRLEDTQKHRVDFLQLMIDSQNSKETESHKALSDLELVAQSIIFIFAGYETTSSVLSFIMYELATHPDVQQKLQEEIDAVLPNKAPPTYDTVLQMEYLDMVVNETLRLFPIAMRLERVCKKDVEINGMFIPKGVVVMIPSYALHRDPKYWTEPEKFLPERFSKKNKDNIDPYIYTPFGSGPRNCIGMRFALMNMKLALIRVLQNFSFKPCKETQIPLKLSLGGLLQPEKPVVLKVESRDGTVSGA
Sequence of Mitogen-activated protein kinase 10 (P53779 whole entry): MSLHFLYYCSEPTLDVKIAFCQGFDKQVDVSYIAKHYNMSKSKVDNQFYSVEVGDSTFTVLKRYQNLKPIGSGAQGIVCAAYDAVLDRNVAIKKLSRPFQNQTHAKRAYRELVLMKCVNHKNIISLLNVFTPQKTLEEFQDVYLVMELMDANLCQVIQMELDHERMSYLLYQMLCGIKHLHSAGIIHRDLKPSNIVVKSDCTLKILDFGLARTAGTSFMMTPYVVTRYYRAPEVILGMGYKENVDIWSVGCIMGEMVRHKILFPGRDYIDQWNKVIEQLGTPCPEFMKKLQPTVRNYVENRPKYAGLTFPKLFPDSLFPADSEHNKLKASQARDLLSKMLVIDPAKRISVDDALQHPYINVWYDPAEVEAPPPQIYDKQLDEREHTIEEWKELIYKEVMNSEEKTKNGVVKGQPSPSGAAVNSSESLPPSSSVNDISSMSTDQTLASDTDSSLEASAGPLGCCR
Sequence of Mast/stem cell growth factor receptor Kit (Homo sapiens, UniProt P10721) (P10721 whole entry): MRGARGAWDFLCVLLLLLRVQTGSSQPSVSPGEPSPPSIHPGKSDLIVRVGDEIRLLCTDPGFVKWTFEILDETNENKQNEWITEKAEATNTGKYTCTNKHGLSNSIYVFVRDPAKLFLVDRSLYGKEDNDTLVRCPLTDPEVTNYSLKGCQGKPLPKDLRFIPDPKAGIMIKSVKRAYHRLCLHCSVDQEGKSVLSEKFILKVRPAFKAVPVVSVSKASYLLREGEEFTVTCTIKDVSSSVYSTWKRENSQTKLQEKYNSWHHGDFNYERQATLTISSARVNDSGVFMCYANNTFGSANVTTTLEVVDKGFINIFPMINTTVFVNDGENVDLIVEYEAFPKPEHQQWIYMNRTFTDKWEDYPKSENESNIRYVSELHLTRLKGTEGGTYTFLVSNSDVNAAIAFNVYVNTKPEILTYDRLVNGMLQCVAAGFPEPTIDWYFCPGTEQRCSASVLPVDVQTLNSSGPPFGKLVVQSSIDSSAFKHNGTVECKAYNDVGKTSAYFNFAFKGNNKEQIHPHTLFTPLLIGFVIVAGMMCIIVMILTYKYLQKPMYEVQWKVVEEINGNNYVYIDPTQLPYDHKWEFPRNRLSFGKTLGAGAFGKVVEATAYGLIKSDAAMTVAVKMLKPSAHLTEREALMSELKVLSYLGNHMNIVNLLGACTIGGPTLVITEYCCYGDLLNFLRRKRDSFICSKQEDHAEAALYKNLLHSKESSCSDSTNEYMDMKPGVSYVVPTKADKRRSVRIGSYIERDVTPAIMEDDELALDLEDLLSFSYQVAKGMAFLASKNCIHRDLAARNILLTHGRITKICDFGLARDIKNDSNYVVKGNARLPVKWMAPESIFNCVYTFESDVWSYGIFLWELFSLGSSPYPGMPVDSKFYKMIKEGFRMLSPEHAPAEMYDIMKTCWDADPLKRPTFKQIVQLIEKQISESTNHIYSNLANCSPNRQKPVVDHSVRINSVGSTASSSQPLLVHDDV

O=C(N[C@@H](c1ccccn1)C1CC1)c1ccc2[nH]nc(-c3ccc(N4[C@H]5CC[C@H]4CC(O)C5)cc3)c2c1 (stereo in doubt; 75)
GI50 [1]: 0.016 µM
half-life at 1 µM [2]: > 60 min
GI50 (A549): 0.024 µM
IC50 (Aurora kinase A): 1.3 µM
GI50 (SW48): 0.019 µM
half-life [3]: 46.8 min
IC50 [4]: 1.3 µM
fraction unbound [5]: 0.022
GI50 (SK-MEL-28): 0.21 µM
inhibition in vivo at 30 mg/kg (MDA-MB-468): 98%
IC50 [6]: 0.068 µM
IC50 [7]: 0.49 µM
EC50 [8]: > 6 µM
GI50 (COLO 205): 0.06 µM
GI50 (DU-145): 0.017 µM
IC50 [9]: 2.8 µM
IC50 [10]: 0.28 µM
GI50 [11]: 0.008 µM
Activity (HCT-116 [12]): 94%
fraction unbound [13]: 0.042
IC50 [14]: > 30 µM
IC50 (Cytochrome P450 3A4): 1.3 µM
AUC(0-inf) [15]: 0.55 µg·h/mL
GI50 (SK-MEL-5): 0.02 µM
MTD at 504 h [16]: 35 mg/kg
GI50 [17]: 0.036 µM
GI50 (MCF7): 0.015 µM
Activity (HCT-116 [18]): 61%
GI50 (BT-474): 0.015 µM
bioavailability [19]: 44%
